Data on 24 compounds can be found in ChEMBL document CHEMBL1132167, “Flavonoid-related modulators of multidrug resistance: synthesis, pharmacological activity, and structure-activity relationships” (J Med Chem, 1999).

Series [1] has as its system K562. The series can be described thus: Ability to potentiate DOX cytotoxicity on K562/DOX MDR cells. Cell survival was assayed by MTT conversion. The conditions noted are these: Homo sapiens. It counts as functional, cell-based. The procedure, abridged: (§1)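 K562/DOX human erythroleukemia cells (doxorubicin-selected, Pgp-overexpressing; RPMI-1640 + 10% FCS) exposed 72 h to seven graded doxorubicin concentrations (six wells each) plus tested compound at 1 or 5 μM, DMSO ≤0.1% final. MTT formazan dissolved in DMSO, A570 read. Survival relative to untreated wells; DOX IC50 by linear interpolation; MF = IC50(DOX alone)/IC50(DOX + compound). Mean of ≥2 independent experiments.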

A short description of series [2]: (§2) modulation factor: IC50 (uM). Format: functional.
The target of series [3] is T1, ATP-dependent translocase ABCB1 (Homo sapiens, UniProt P08183). The series can be described thus: Pgp transport inhibitory activity at 10 uM was measured by JC-1 accumulation assay method using JC-1 as substrate. Format: functional. In short, it runs like this:
(§3)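 JC-1 stock (1 mg/mL in DMSO) diluted to 5 μg/mL in PBS with 1 g/L glucose, then filtered to remove aggregates (monomer 0.2 μM final). Washed K562/DOX cells at 5×10^5/mL were incubated with JC-1 and compound concurrently at 37 °C, DMSO ≤0.5%. Fluorescence (485/590 nm) was followed to plateau, about 2 h. Accumulation is expressed as % of the 5 μM S9788 plate control after subtracting JC-1 alone. Mean of ≥2 experiments.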

For series [4], the target named is T1, ATP-dependent translocase ABCB1. The series can be described thus: Pgp transport inhibitory activity at 1 uM was measured by JC-1 accumulation assay method using JC-1 as substrate. Format: functional. The procedure, abridged:
as §3

Series [5] shares this target. The series can be described thus: Pgp transport inhibitory activity at 5 uM was measured by JC-1 accumulation assay method using JC-1 as substrate. Format: functional. The procedure, abridged: as §3
The nature of series [6]: Modulation factor: IC50(DOX alone)/IC50(DOX+modulator). Format: functional. In short, it runs like this:
as §1

For series [7], the system named is K562. Kind of series: Modulation factor: IC50(DOX alone)/IC50(DOX+modulator). Format: functional, Homo sapiens. In short, it runs like this:
as §1

A short description of series [8]: as §2. It counts as functional. The source holds these as a separate data set.

T1 sequence (P08183 whole entry): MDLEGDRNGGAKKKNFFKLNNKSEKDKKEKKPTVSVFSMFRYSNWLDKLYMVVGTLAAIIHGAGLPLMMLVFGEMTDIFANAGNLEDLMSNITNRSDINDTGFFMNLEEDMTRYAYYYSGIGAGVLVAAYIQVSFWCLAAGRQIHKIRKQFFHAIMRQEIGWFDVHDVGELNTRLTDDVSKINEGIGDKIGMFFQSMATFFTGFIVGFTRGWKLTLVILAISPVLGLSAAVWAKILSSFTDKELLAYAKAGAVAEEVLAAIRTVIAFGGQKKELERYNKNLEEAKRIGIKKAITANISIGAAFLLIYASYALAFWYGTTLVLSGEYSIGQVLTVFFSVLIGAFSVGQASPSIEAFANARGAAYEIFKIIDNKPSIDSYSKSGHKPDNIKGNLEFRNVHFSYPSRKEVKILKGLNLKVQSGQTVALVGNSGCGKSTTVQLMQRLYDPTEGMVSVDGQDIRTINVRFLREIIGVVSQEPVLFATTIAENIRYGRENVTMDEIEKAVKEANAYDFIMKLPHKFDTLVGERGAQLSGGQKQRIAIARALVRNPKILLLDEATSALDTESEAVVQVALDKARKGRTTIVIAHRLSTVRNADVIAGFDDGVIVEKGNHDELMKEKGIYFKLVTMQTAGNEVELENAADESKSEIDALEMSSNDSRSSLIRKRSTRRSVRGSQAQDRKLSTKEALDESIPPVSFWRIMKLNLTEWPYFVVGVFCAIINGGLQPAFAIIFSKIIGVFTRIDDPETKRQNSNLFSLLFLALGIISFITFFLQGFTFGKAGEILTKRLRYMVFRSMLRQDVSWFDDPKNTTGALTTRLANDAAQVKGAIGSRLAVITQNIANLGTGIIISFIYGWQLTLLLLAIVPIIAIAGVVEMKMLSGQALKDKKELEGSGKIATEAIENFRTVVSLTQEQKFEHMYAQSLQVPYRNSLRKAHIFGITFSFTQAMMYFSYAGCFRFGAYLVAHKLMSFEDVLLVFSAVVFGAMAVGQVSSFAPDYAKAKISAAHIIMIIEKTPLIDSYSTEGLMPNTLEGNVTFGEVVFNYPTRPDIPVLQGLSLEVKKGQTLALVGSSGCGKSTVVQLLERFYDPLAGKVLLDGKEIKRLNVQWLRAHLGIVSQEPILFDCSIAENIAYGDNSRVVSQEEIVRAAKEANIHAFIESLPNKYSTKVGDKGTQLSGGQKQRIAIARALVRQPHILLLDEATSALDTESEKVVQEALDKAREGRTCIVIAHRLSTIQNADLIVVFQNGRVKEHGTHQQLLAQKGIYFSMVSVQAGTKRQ

As a reminder, the IC50 is the point on the concentration scale where inhibition reaches its midpoint. As for `COc1ccc(-c2cc(=O)c3c(O)cc(O[C@@H]4O[C@H](CO[C@@H]5O[C@@H](C)[C@H](O)[C@@H](O)[C@H]5O)[C@@H](O)[C@H](O)[C@H]4O)cc3o2)cc1OCC(=O)N1CCN(Cc2ccc(OC)c(OC)c2OC)CC1`, the IC50 in series [1] was more than 20 µM. In series [2], this compound registered a Modulation factor of 1. The “Relative JC-1 accumulation” value in series [3], in series [4] and in series [5] was 0 in each case.
Take `COc1ccc(C2CC(=O)c3c(O)cc(OCC(=O)N4CCN(Cc5ccc(OC)c(OC)c5OC)CC4)cc3O2)cc1O` (configuration not stated): in series [1], the IC50 came out at 16 µM. Further, the “Relative JC-1 accumulation” value in series [3] was found to be 69; in series [4], 4; in series [5], 50. Also, the Modulation factor stood at 42 in series [6] and 11 in series [7].
Regarding `COc1ccc(-c2cc(=O)c3c(O)cc(OCC(=O)N4CCN(Cc5ccc(OC)c(OC)c5OC)CC4)cc3o2)cc1OCC(=O)N1CCN(Cc2ccc(OC)c(OC)c2OC)CC1`, in series [1], the IC50 was 2 µM. Further, the “Relative JC-1 accumulation” value turned out to be 53 in series [3], 22 in series [4] and 60 in series [5]. For the same compound, the Modulation factor in series [7] is 1.
For `CCOC(=O)COc1cc(O)c2c(=O)cc(-c3ccc(OC)c(OCC(=O)N4CCN(Cc5ccc(OC)c(OC)c5)CC4)c3)oc2c1`, the IC50 in series [1] came to 9 µM. The figures for the “Relative JC-1 accumulation” value in series [3], in series [4] and in series [5] were 31, 4 and 26, respectively. Moreover, the Modulation factor in series [6] turned out to be 25; in series [7], 2.
With `COc1ccc(C2CC(=O)c3c(O)cc(OCC(=O)N4CC[N+](C)(Cc5ccc(OC)c(OC)c5OC)CC4)cc3O2)cc1O.[I-]` (configuration not stated), in series [1], the IC50 is more than 20 µM. In addition, the “Relative JC-1 accumulation” value in series [3], in series [4] and in series [5] was 0 throughout. The Modulation factor in series [6] was 1.
As to `COc1ccc(CCC(=O)c2c(O)cc(OCC(=O)N3CCN(Cc4ccc(OC)c(OC)c4OC)CC3)cc2O)cc1O`, the IC50 in series [1] was more than 20 µM. The Modulation factor in series [2] amounted to 3. The figures for the “Relative JC-1 accumulation” value in series [3] and in series [4] were 5 and 2, respectively.
Take `COc1ccc(C2CC(=O)c3c(O)cc(OCC(=O)N4CCN(Cc5cccc(OC)c5OC)CC4)cc3O2)cc1O` (configuration not stated): the IC50 in series [1] is more than 20 µM. The figures for the “Relative JC-1 accumulation” value in series [3], in series [4] and in series [5] were 6, 0 and 2, respectively. Also, the figures for the Modulation factor in series [6] and in series [7] were 28 and 4, respectively.
Regarding `CCOC(=O)COc1cc(-c2cc(=O)c3c(O)cc(OCC(=O)N4CCN(Cc5cccc(OC)c5OC)CC4)cc3o2)ccc1OC`, the IC50 in series [1] was more than 20 µM. For the same compound, the “Relative JC-1 accumulation” value stood at 28 in series [3], 2 in series [4] and 22 in series [5]. For the same compound, the figures for the Modulation factor in series [6] and in series [7] were 24 and 5, respectively.
Take `COc1ccc(CCN(C)CCCC(C#N)(c2ccc(OC)c(OC)c2)C(C)C)cc1OC` (configuration not stated) [VERAPAMIL]: the IC50 in series [1] was 37 µM. The Modulation factor in series [2] was determined as 31; in series [8], 7.
With `CCOC(=O)COc1cc(O)c2c(=O)cc(-c3ccc(OC)c(OCC(=O)N4CCN(Cc5cc(OC)c(OC)c(OC)c5)CC4)c3)oc2c1`, the IC50 in series [1] is 11 µM. The “Relative JC-1 accumulation” value in series [3] turned out to be 55; in series [4], 5; in series [5], 56. In addition, the Modulation factor in series [6] worked out at 25; in series [7] it was 5.
Consider `CCOC(=O)COc1cc(OCC(=O)N2CCN(Cc3ccc(OC)c(OC)c3OC)CC2)c2c(=O)cc(-c3ccc(OC)c(OCC(=O)OCC)c3)oc2c1`, for which the IC50 in series [1] was more than 20 µM. Moreover, the “Relative JC-1 accumulation” value is 59 in series [3], 1 in series [4] and 10 in series [5]. In series [6], this compound came in with a Modulation factor of 1.
Regarding `CCOC(=O)COc1cc(-c2cc(=O)c3c(O)cc(OCC(=O)N4CCN(Cc5ccc(OC)c(OC)c5)CC4)cc3o2)ccc1OC`, in series [1], the IC50 is more than 20 µM. For the same compound, the “Relative JC-1 accumulation” value in series [3] is recorded as 27; in series [4], 3; in series [5], 28. Moreover, the Modulation factor worked out at 23 in series [6] and 4 in series [7].
As to `CCOC(=O)COc1cc(-c2cc(=O)c3c(O)cc(OCC(=O)N4CCN(Cc5ccc(Cl)cc5)CC4)cc3o2)ccc1OC`, the IC50 in series [1] amounted to 14 µM. In addition, the “Relative JC-1 accumulation” value is 23 in series [3], 6 in series [4] and 14 in series [5]. Further, the Modulation factor in series [6] is 22; in series [7], 4.
With `CCOC(=O)COc1cc(O)c2c(=O)cc(-c3ccc(OC)c(OCC(=O)N4CCN(Cc5ccccc5Cl)CC4)c3)oc2c1`, the IC50 in series [1] was more than 20 µM. The “Relative JC-1 accumulation” value in series [3] came to 24; in series [4], 7; in series [5] it was 13. Moreover, the figures for the Modulation factor in series [6] and in series [7] were 7 and 2, respectively.
With `CCOC(=O)COc1cc(-c2cc(=O)c3c(O)cc(OCC(=O)N4CCN(Cc5cc(OC)c(OC)c(OC)c5)CC4)cc3o2)ccc1OC`, the IC50 in series [1] is more than 20 µM. Further, the “Relative JC-1 accumulation” value amounted to 24 in series [3], 2 in series [4] and 26 in series [5]. Moreover, the figures for the Modulation factor in series [6] and in series [7] were 31 and 3, respectively.
Consider `CCOC(=O)COc1cc(O)c2c(=O)cc(-c3ccc(OC)c(OCC(=O)N4CCN(Cc5ccc(OC)c(OC)c5OC)CC4)c3)oc2c1`, for which, in series [1], the IC50 was more than 20 µM. The entries for the “Relative JC-1 accumulation” value in series [3], in series [4] and in series [5] were 59, 7 and 56, respectively. Besides, the Modulation factor amounted to 17 in series [6] and 3 in series [7].
As to `CCOC(=O)COc1cc(-c2cc(=O)c3c(O)cc(OCC(=O)N4CCN(Cc5ccc(OC)c(OC)c5OC)CC4)cc3o2)ccc1OC`, the IC50 in series [1] was more than 20 µM. The “Relative JC-1 accumulation” value in series [3] was determined as 73; in series [4], 14; in series [5], 69. For the same compound, the Modulation factor in series [6] stood at 22; in series [7], 9.
For `COc1ccc(-c2cc(=O)c3c(O)cc(O[C@@H]4O[C@H](CO)[C@H](O)[C@@H](O)[C@H]4O)cc3o2)cc1OCC(=O)N1CCN(Cc2ccc(OC)c(OC)c2OC)CC1`, in series [1], the IC50 is more than 20 µM. This compound registered a Modulation factor in series [2] of 1. Besides, the “Relative JC-1 accumulation” value in series [3], in series [4] and in series [5] was 0 in each case.
For `COc1ccc(-c2cc(=O)c3c(OCC(=O)N4CCN(Cc5ccc(OC)c(OC)c5OC)CC4)cc(O)cc3o2)cc1O`, the IC50 in series [1] is more than 20 µM. Besides, the “Relative JC-1 accumulation” value in series [3], in series [4] and in series [5] was 0 in each case. In series [6], this compound gave a Modulation factor of 1.
As for `CCOC(=O)COc1cc(-c2cc(=O)c3c(O)cc(OCC(=O)N4CCN(Cc5ccccc5)CC4)cc3o2)ccc1OC`, the IC50 in series [1] was more than 20 µM. Further, the results for the “Relative JC-1 accumulation” value in series [3], in series [4] and in series [5] were 38, 10 and 35, respectively. Besides, the Modulation factor was 21 in series [6] and 4 in series [7].
`COc1ccc(C2CC(=O)c3c(O)cc(OCC(=O)N4CCN(Cc5ccc(OC)c(OC)c5)CC4)cc3O2)cc1O` (configuration not stated): the IC50 in series [1] was more than 20 µM. Also, the “Relative JC-1 accumulation” value in series [3] stood at 31; in series [4] it was 0; in series [5], 9. Further, the Modulation factor was 31 in series [6] and 4 in series [7].
As to `COc1ccc(-c2cc(=O)c3c(O)cc(OCC(=O)N4CCN(Cc5ccc(OC)c(OC)c5OC)CC4)cc3o2)cc1O`, in series [1], the IC50 turned out to be 6 µM. Further, the figures for the “Relative JC-1 accumulation” value in series [3], in series [4] and in series [5] were 30, 4 and 50, respectively. Besides, the figures for the Modulation factor in series [6] and in series [7] were 78 and 11, respectively.
Consider `COc1ccc(C2CC(=O)c3c(O)cc(OCC(=O)N4CCN(Cc5cc(OC)c(OC)c(OC)c5)CC4)cc3O2)cc1O` (configuration not stated), for which the IC50 in series [1] is more than 20 µM. Also, the figures for the “Relative JC-1 accumulation” value in series [3], in series [4] and in series [5] were 8, 0 and 3, respectively. The Modulation factor in series [6] came out at 21; in series [7], 2.
On to `COc1ccc(-c2cc(=O)c3c(O)cc(O)cc3o2)cc1OCC(=O)N1CCN(Cc2ccc(OC)c(OC)c2OC)CC1`, for which the IC50 in series [1] was more than 20 µM. Also, the Modulation factor in series [2] was 1. Besides, the “Relative JC-1 accumulation” value in series [3], in series [4] and in series [5] was 0 each time.
